The nature of test [1]: Activity at beta-galactosidase in Bacillus subtilis. The method, boiled down:
(§1)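 B. subtilis tester strain carrying an srfA-lacZ fusion that responds to added pheromone. Overnight culture diluted 100-fold, added to sample solution, incubated 37 °C, 5 h, 150 rpm. β-Galactosidase measured with o-nitrophenyl-β-D-galactopyranoside at 30 °C, read at 420 nm. Analogs tested at concentrations up to 300 nM.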

In another test the test system is Bacillus subtilis. The test can be described thus: Activity at beta-galactosidase in Bacillus subtilis relative to ComXRO-E-2. The arrangement: concentration or dose not given beside the values. The method, boiled down:
as §1

The structures appear in SMILES notation. *1 amine or outer side, *2 acyl side, *3 side chain or, on linkers, in order; H or OH if unused. Where a SMILES comes first, the peptide text is derived from it. [ ]: non-standard residue; d: D form. X1 = CC(C)=CCC/C(C)=C\C[C@@]12c3ccccc3N[C@@H]1N([*:1])C[C@@H]2C(=O)[*:2]

Among the data in ChEMBL document CHEMBL1139111, “Structure-activity relationship studies on quorum sensing ComX(RO-E-2) pheromone” (Bioorg Med Chem Lett, 2007) are EC50 and Activity values, retold here.

As usually defined, the EC50 is the concentration giving half of the maximal effect.

`CC[C@H](C)[C@H](N)C(=O)N[C@@H](Cc1ccccc1)C(=O)N1C[C@H](C(=O)N[C@@H](CCC(=O)O)C(=O)O)[C@]2(C/C=C(/C)CCC=C(C)C)c3ccccc3N[C@H]12`: in test [1], the EC50 was determined as 20 nM. This compound also came in with an Activity with Bacillus subtilis of 80%.

`CC[C@H](C)[C@H](NC(=O)[C@@H](C)N)C(=O)N[C@@H](Cc1ccccc1)C(=O)N1C[C@H](C(=O)N[C@@H](CCC(=O)O)C(=O)N[C@@H](CCC(N)=O)C(=O)O)[C@]2(C/C=C(/C)CCC=C(C)C)c3ccccc3N[C@H]12` came in with an EC50 in test [1] of 3 nM. Also, the Activity in the test with Bacillus subtilis is 100%.

For the compound `CC(C)=CCC/C(C)=C\C[C@@]12c3ccccc3N[C@@H]1NC[C@@H]2C(=O)N[C@@H](CCC(=O)O)C(=O)N[C@@H](CCC(N)=O)C(=O)O`, the EC50 in test [1] is more than 300 nM. The compound further registered an Activity with Bacillus subtilis of 15%.

Take `CC[C@H](C)[C@H](N)C(=O)N[C@@H](Cc1ccccc1)C(=O)N1C[C@H](C(=O)O)[C@]2(C/C=C(/C)CCC=C(C)C)c3ccccc3N[C@H]12`: the EC50 in test [1] is 160 nM. In addition, the Activity in the test with Bacillus subtilis came out at 55%.

For the compound `CC(C)=CCC/C(C)=C\C[C@@]12c3ccccc3N[C@@H]1N(C(=O)[C@@H](N)Cc1ccccc1)C[C@@H]2C(=O)N[C@@H](CCC(=O)O)C(=O)N[C@@H](CCC(N)=O)C(=O)O`, in test [1], the 50% effective concentration (EC50) was 8 nM. This compound also showed an Activity with Bacillus subtilis of 70%.

As for `CC(C)=CCC/C(C)=C\C[C@@]12c3ccccc3N[C@@H]1N(C(=O)[C@@H](N)Cc1ccccc1)C[C@@H]2C(=O)N[C@@H](CCC(=O)O)C(=O)O`, it took 20 nM to reach a half-maximal effect in test [1] (EC50). Also, in the test on Bacillus subtilis, the Activity was 60%.

Take `CC[C@H](C)[C@H](NC(=O)CN)C(=O)N[C@@H](Cc1ccccc1)C(=O)N1C[C@H](C(=O)O)[C@]2(C/C=C(/C)CCC=C(C)C)c3ccccc3N[C@H]12`: it took 130 nM to reach a half-maximal effect in test [1] (EC50). The Activity with Bacillus subtilis came to 60%.

Regarding `CC[C@H](C)[C@H](NC(=O)CNC(=O)[C@H](C)N)C(=O)N[C@@H](Cc1ccccc1)C(=O)N1C[C@H](C(=O)N[C@@H](CCC(=O)O)C(=O)N[C@@H](CCC(N)=O)C(=O)O)[C@]2(C/C=C(/C)CCC=C(C)C)c3ccccc3N[C@H]12` (H-AGIF[X1]EQ-OH), in test [1], the midpoint of the response, the EC50, lay at 1 nM. The compound also gave an Activity with Bacillus subtilis of 100%.

For the compound `CC(C)=CCC/C(C)=C\C[C@@]12c3ccccc3N[C@@H]1N(C(=O)[C@H](Cc1ccccc1)NC(=O)[C@H](C)NC(=O)CN)C[C@@H]2C(=O)N[C@@H](CCC(=O)O)C(=O)N[C@@H](CCC(N)=O)C(=O)O` (H-GAF[X1]EQ-OH), the EC50 in test [1] was found to be 10 nM. In the test on Bacillus subtilis, this compound showed an Activity of 95%.

For the compound `CC[C@H](C)[C@H](NC(=O)CN)C(=O)N[C@@H](C)C(=O)N1C[C@H](C(=O)N[C@@H](CCC(=O)O)C(=O)N[C@@H](CCC(N)=O)C(=O)O)[C@]2(C/C=C(/C)CCC=C(C)C)c3ccccc3N[C@H]12` (H-GIA[X1]EQ-OH), in test [1], the half-maximal effective concentration (EC50) is 20 nM. The Activity in the test with Bacillus subtilis came to 90%.

Take `CC[C@H](C)[C@H](NC(=O)CN)C(=O)N[C@@H](Cc1ccccc1)C(=O)N1C[C@H](C(=O)N[C@@H](C)C(=O)N[C@@H](CCC(N)=O)C(=O)O)[C@]2(C/C=C(/C)CCC=C(C)C)c3ccccc3N[C@H]12` (H-GIF[X1]AQ-OH): the EC50 in test [1] was found to be 3 nM. Moreover, the Activity in the test with Bacillus subtilis was 100%.

`CC[C@H](C)[C@H](NC(=O)CN)C(=O)N[C@@H](Cc1ccccc1)C(=O)N1C[C@H](C(=O)N[C@@H](CCC(=O)O)C(=O)O)[C@]2(C/C=C(/C)CCC=C(C)C)c3ccccc3N[C@H]12` (H-GIF[X1]E-OH) displayed a concentration giving a half-maximal response (EC50) in test [1] of 20 nM. Moreover, in the test with Bacillus subtilis, the Activity worked out at 80%.

In test [1], `CC[C@H](C)[C@H](NC(=O)CN)C(=O)N[C@@H](Cc1ccccc1)C(=O)N1C[C@H](C(=O)N[C@@H](CCC(=O)O)C(=O)N[C@@H](C)C(=O)O)[C@]2(C/C=C(/C)CCC=C(C)C)c3ccccc3N[C@H]12` (H-GIF[X1]EA-OH) came in with an EC50 of 20 nM. In the test with Bacillus subtilis, this compound yielded an Activity of 95%.

Consider `CC[C@H](C)[C@H](NC(=O)CN)C(=O)N[C@@H](Cc1ccccc1)C(=O)N1C[C@H](C(=O)N[C@@H](CCC(=O)O)C(=O)N[C@@H](CCC(N)=O)C(=O)O)[C@]2(C/C=C(/C)CCC=C(C)C)c3ccccc3N[C@H]12` (H-GIF[X1]EQ-OH), for which the EC50 in test [1] was 1 nM. This compound gave an Activity with Bacillus subtilis of 100%.

Regarding `CC[C@H](C)[C@H](N)C(=O)N[C@@H](Cc1ccccc1)C(=O)N1C[C@H](C(=O)N[C@@H](CCC(=O)O)C(=O)N[C@@H](CCC(N)=O)C(=O)O)[C@]2(C/C=C(/C)CCC=C(C)C)c3ccccc3N[C@H]12` (H-IF[X1]EQ-OH), the response in test [1] was half-maximal at 6 nM (EC50). For the same compound, the Activity with Bacillus subtilis is 100%.
